ChEMBL document CHEMBL1131572, “A potent, orally bioavailable benzazepinone growth hormone secretagogue” (1998)

Species: Rattus norvegicus
Assay: In vitro growth hormone (GH) releasing activity in rat primary pituitary cells.
Assay type: functional
Details: Pituitary gland cell, read-out: ED50 (the source's name)
Procedure, shortened: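 Rat anterior pituitaries dispersed with 0.2% collagenase and 0.2% hyaluronidase, then cultured 3–4 days at 37 °C, 5% CO₂, in DMEM with 10% horse serum and 2.5% FBS. Cells washed in medium with 25 mM HEPES pH 7.4, then exposed in quadruplicate to serially diluted agents (final 1% DMSO) for 15 min at 37 °C. Medium GH measured by double-antibody RIA; ED₅₀ = dose giving 50% maximal GH release.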
With `CC(C)NC(=O)NCc1ccccc1-c1ccc(CN2C(=O)[C@H](NC(=O)C(C)(C)N)CCc3ccccc32)cc1` the EC50 was 270 nM.
`CC(C)(N)C(=O)N[C@@H]1CCc2ccccc2N(Cc2ccc(-c3ccccc3CNC(=O)NCCO)cc2)C1=O` gave an EC50 of 2 nM.
For `CC(=O)NCc1ccccc1-c1ccc(CN2C(=O)[C@H](NC(=O)CC(C)(C)N)CCc3ccccc32)cc1`, the EC50 was 200 nM.
`CC(C)(N)C(=O)N[C@@H]1CCc2ccccc2N(Cc2ccc(-c3ccccc3CNC(=O)NC3CC3)cc2)C1=O` was tested, and the EC50 was 45 nM.
For `CNC(=O)Nc1ccccc1-c1ccc(CN2C(=O)[C@H](NC(=O)CC(C)(C)N)CCc3ccccc32)cc1`, the EC50 was 50 nM.
`CC(C)(N)CC(=O)N[C@@H]1CCc2ccccc2N(Cc2ccc(-c3ccccc3CN)cc2)C1=O` was tested, and the EC50 was > 1000 nM.
In the case of `CC(C)(N)C(=O)N[C@@H]1CCc2ccccc2N(Cc2ccc(-c3ccccc3CNC(=O)NCc3ccccc3)cc2)C1=O`, the EC50 is reported as 390 nM.
`CCNC(=O)NCc1ccccc1-c1ccc(CN2C(=O)[C@H](NC(=O)C(C)(C)N)CCc3ccccc32)cc1` was tested, and the EC50 was 6 nM.
Work on `CCCNC(=O)NCc1ccccc1-c1ccc(CN2C(=O)[C@H](NC(=O)C(C)(C)N)CCc3ccccc32)cc1` yielded an EC50 of 144 nM.
`CNC(=O)NCc1ccccc1-c1ccc(CN2C(=O)[C@H](NC(=O)C(C)(C)N)CCc3ccccc32)cc1` showed an EC50 of 1 nM.
`CNC(=O)NCc1ccccc1-c1ccc(CN2C(=O)[C@H](NC(=O)CC(C)(C)N)CCc3ccccc32)cc1` was tested, and the EC50 was 6 nM.
`CC(C)(N)C(=O)N[C@@H]1CCc2ccccc2N(Cc2ccc(-c3ccccc3CNC(N)=O)cc2)C1=O` gave an EC50 of 21 nM.
With `CC(C)(N)CC(=O)N[C@@H]1CCc2ccccc2N(Cc2ccc(-c3ccccc3C(N)=O)cc2)C1=O` the EC50 was 80 nM.
`CC(C)(N)CC(=O)N[C@@H]1CCc2ccccc2N(Cc2ccc(-c3ccccc3-c3nn[nH]n3)cc2)C1=O` gave an EC50 of 60 nM.
In the case of `CNC(=O)NCCc1ccccc1-c1ccc(CN2C(=O)[C@H](NC(=O)C(C)(C)N)CCc3ccccc32)cc1`, the EC50 is reported as 40 nM.
`CN(C)C(=O)NCc1ccccc1-c1ccc(CN2C(=O)[C@H](NC(=O)C(C)(C)N)CCc3ccccc32)cc1` was tested, and the EC50 was 60 nM.
Work on `CC(C)(N)C(=O)N[C@@H]1CCc2ccccc2N(Cc2ccc(-c3ccccc3-c3nn[nH]n3)cc2)C1=O` yielded an EC50 of 30 nM.
